Assay results as given in publication PMC6260803 (Angewandte Chemie (International ed. in English), 2015).
Residues, ends and D or L forms follow the SMILES beside them. *: point of attachment. X1 = O=C(CO[C@H]1O[C@H](CO)[C@@H](O)[C@H](O)[C@@H]1O)*

What was measured:
griffithsin (GRFT) = griffithsin (GRFT) (Griffithsia sp., UniProt P84801); type: binding
immobilized GRFT = immobilized GRFT (Griffithsia sp., UniProt P84801); experiment: SPR analysis of binding to immobilized GRFT; conditions: run in triplicate; for binding response to immobilized GRFT (in words): SPR sensorgrams; for association rate (kon) to GRFT (in words) / dissociation rate (koff) from GRFT (in words): SPR, immobilized GRFT
Chain of immobilized GRFT (P84801 whole entry): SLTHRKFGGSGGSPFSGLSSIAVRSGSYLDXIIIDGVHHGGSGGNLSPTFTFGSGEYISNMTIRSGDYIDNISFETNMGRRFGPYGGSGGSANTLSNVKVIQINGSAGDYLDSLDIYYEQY
Procedure, shortened: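 Glycopeptide high-mannose mimetics with varied mannose valency and spacing were passed over immobilized griffithsin, with a nonglycosylated peptide as negative control. Runs were in triplicate. Sensorgrams and Langmuir binding curves were generated, and association and dissociation rates were assessed from the sensorgrams.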

[1] = isothermal titration calorimetry, binding to GRFT, value ± spread

Chain of griffithsin (GRFT) (P84801 whole entry): as above

Compound | n (stoichiometry of binding) (griffithsin (GRFT); [1]) | stoichiometry of binding to GRFT (rounded, as stated in text) (griffithsin (GRFT); ITC) | dissociation rate (koff) from GRFT (in words) (immobilized GRFT) | further results
CC(=O)N[C@@H](CCCCNC(=O)CO[C@H]1O[C@H](CO)[C@@H](O)[C@H](O)[C@@H]1O)C(=O)NCC(=O)N[C@@H](CCCCNC(=O)CO[C@H]1O[C@H](CO)[C@@H](O)[C@H](O)[C@@H]1O)C(N)=O [Compound 1] | 1.56 ± 0.01 |  |  | binding response to immobilized GRFT (in words) (immobilized GRFT): weakest response of any of the glycopeptides
NC(=O)[C@H](CCCCNC(=O)[C@H](CCCCNC(=O)CNC(=O)CO[C@H]1O[C@H](CO)[C@@H](O)[C@H](O)[C@@H]1O)NC(=O)CNC(=O)CO[C@H]1O[C@H](CO)[C@@H](O)[C@H](O)[C@@H]1O)NC(=O)[C@H](CCCCNC(=O)CNC(=O)CO[C@H]1O[C@H](CO)[C@@H](O)[C@H](O)[C@@H]1O)NC(=O)CNC(=O)CO[C@H]1O[C@H](CO)[C@@H](O)[C@H](O)[C@@H]1O [Compound 12] | 1.08 ± 0.08 | 1 |  | Kd lower compared to glycopeptides 10 and 11 (griffithsin (GRFT); ITC, Kd of 12 versus 10 and 11): approximately 30 fold
NC(=O)[C@H](CCCCNC(=O)CNC(=O)[C@H](CCCCNC(=O)CO[C@H]1O[C@H](CO)[C@@H](O)[C@H](O)[C@@H]1O)NC(=O)CO[C@H]1O[C@H](CO)[C@@H](O)[C@H](O)[C@@H]1O)NC(=O)CNC(=O)[C@H](CCCCNC(=O)CO[C@H]1O[C@H](CO)[C@@H](O)[C@H](O)[C@@H]1O)NC(=O)CO[C@H]1O[C@H](CO)[C@@H](O)[C@H](O)[C@@H]1O [Compound 11] | 1.45 ± 0.12 | 1.5 | very slow koff rates | association rate (kon) to GRFT (in words) (immobilized GRFT): slower kon rates
CC(=O)N[C@@H](CCCCNC(=O)CO[C@H]1O[C@H](CO)[C@@H](O)[C@H](O)[C@@H]1O)C(=O)NCC(=O)N[C@@H](CCCCNC(=O)CO[C@H]1O[C@H](CO)[C@@H](O)[C@H](O)[C@@H]1O)C(=O)NCC(=O)N[C@@H](CCCCNC(=O)CO[C@H]1O[C@H](CO)[C@@H](O)[C@H](O)[C@@H]1O)C(=O)NCC(=O)N[C@@H](CCCCNC(=O)CO[C@H]1O[C@H](CO)[C@@H](O)[C@H](O)[C@@H]1O)C(=O)NCC(=O)N[C@@H](CCCCNC(=O)CO[C@H]1O[C@H](CO)[C@@H](O)[C@H](O)[C@@H]1O)C(=O)NCC(=O)N[C@@H](CCCCNC(=O)CO[C@H]1O[C@H](CO)[C@@H](O)[C@H](O)[C@@H]1O)C(N)=O [Compound 4] | 0.52 ± 0.05 | 0.5 | significantly slower rate than Km3G1 and Km4G1 | 
chitobiose [reference compound] |  |  |  | binding response to immobilized GRFT (in words) (immobilized GRFT): Negligible binding
CC(=O)N[C@@H]1[C@@H](O)[C@H](O[C@@H]2O[C@H](CO)[C@@H](O[C@@H]3O[C@H](CO[C@H]4O[C@H](CO[C@H]5O[C@H](CO)[C@@H](O)[C@H](O)[C@@H]5O[C@H]5O[C@H](CO)[C@@H](O)[C@H](O)[C@@H]5O)[C@@H](O)[C@H](O[C@H]5O[C@H](CO)[C@@H](O)[C@H](O)[C@@H]5O[C@H]5O[C@H](CO)[C@@H](O)[C@H](O)[C@@H]5O)[C@@H]4O)[C@@H](O)[C@H](O[C@H]4O[C@H](CO)[C@@H](O)[C@H](O)[C@@H]4O[C@H]4O[C@H](CO)[C@@H](O)[C@H](O)[C@@H]4O[C@H]4O[C@H](CO)[C@@H](O)[C@H](O)[C@@H]4O)[C@@H]3O)[C@H](O)[C@H]2NC(C)=O)[C@@H](CO)O[C@H]1NC(=O)C[C@H](N)C(=O)O [Compound 14, Man9GlcNAc2Asn, reference compound] | 1.39 ± 0.12 |  | slower koff rate than nonamannoside 13 | Kd (griffithsin (GRFT); [1]): 540 ± 270 nM
CC(=O)N[C@@H](CNC(=O)CO[C@H]1O[C@H](CO)[C@@H](O)[C@H](O)[C@@H]1O)C(=O)N[C@@H](CNC(=O)CO[C@H]1O[C@H](CO)[C@@H](O)[C@H](O)[C@@H]1O)C(=O)N[C@@H](CNC(=O)CO[C@H]1O[C@H](CO)[C@@H](O)[C@H](O)[C@@H]1O)C(N)=O [Compound 8] | 1.38 ± 0.17 | 1.5 | by far the slowest dissociation rate | 
CC(=O)N[C@@H](CCCNC(=O)CO[C@H]1O[C@H](CO)[C@@H](O)[C@H](O)[C@@H]1O)C(=O)N[C@@H](CCCNC(=O)CO[C@H]1O[C@H](CO)[C@@H](O)[C@H](O)[C@@H]1O)C(=O)N[C@@H](CCCNC(=O)CO[C@H]1O[C@H](CO)[C@@H](O)[C@H](O)[C@@H]1O)C(N)=O [Compound 7] | 0.94 ± 0.19 | 1 |  | 
CC(=O)N[C@@H](CCCCNC(=O)CO[C@H]1O[C@H](CO)[C@@H](O)[C@H](O)[C@@H]1O)C(=O)N[C@@H](CCCCNC(=O)CO[C@H]1O[C@H](CO)[C@@H](O)[C@H](O)[C@@H]1O)C(=O)N[C@@H](CCCCNC(=O)CO[C@H]1O[C@H](CO)[C@@H](O)[C@H](O)[C@@H]1O)C(N)=O [Compound 6] | 0.98 ± 0.11 |  |  | 
pentamannoside [reference compound] |  |  |  | binding response to immobilized GRFT (in words) (immobilized GRFT): Negligible binding
CC(=O)N[C@@H](CCCCNC(=O)CO[C@H]1O[C@H](CO)[C@@H](O)[C@H](O)[C@@H]1O)C(=O)NCC(=O)N[C@@H](CCCCNC(=O)CO[C@H]1O[C@H](CO)[C@@H](O)[C@H](O)[C@@H]1O)C(=O)NCC(=O)N[C@@H](CCCCNC(=O)CO[C@H]1O[C@H](CO)[C@@H](O)[C@H](O)[C@@H]1O)C(=O)NCC(=O)N[C@@H](CCCCNC(=O)CO[C@H]1O[C@H](CO)[C@@H](O)[C@H](O)[C@@H]1O)C(N)=O [Compound 3] | 0.68 ± 0.03 |  |  | 
CC(=O)N[C@@H](CCCCNC(=O)CO[C@H]1O[C@H](CO)[C@@H](O)[C@H](O)[C@@H]1O)C(=O)NCC(=O)N[C@@H](CCCCNC(=O)CO[C@H]1O[C@H](CO)[C@@H](O)[C@H](O)[C@@H]1O)C(=O)NCC(=O)N[C@@H](CCCCNC(=O)CO[C@H]1O[C@H](CO)[C@@H](O)[C@H](O)[C@@H]1O)C(N)=O [Compound 2] | 0.96 ± 0.24 | 1 |  | 
CC(=O)N[C@@H](CCCCNC(=O)CO[C@H]1O[C@H](CO)[C@@H](O)[C@H](O)[C@@H]1O)C(=O)NCC(=O)NCC(=O)N[C@@H](CCCCNC(=O)CO[C@H]1O[C@H](CO)[C@@H](O)[C@H](O)[C@@H]1O)C(=O)NCC(=O)NCC(=O)N[C@@H](CCCCNC(=O)CO[C@H]1O[C@H](CO)[C@@H](O)[C@H](O)[C@@H]1O)C(N)=O [Compound 5] (Ac-K(X1)GGK(X1)GGK(X1)-NH2; N-terminus and C-terminus assumed) | 1.16 ± 0.25 |  |  | 
NC(=O)[C@H](CCCCNC(=O)[C@H](CCCCNC(=O)CO[C@H]1O[C@H](CO)[C@@H](O)[C@H](O)[C@@H]1O)NC(=O)CO[C@H]1O[C@H](CO)[C@@H](O)[C@H](O)[C@@H]1O)NC(=O)[C@H](CCCCNC(=O)CO[C@H]1O[C@H](CO)[C@@H](O)[C@H](O)[C@@H]1O)NC(=O)CO[C@H]1O[C@H](CO)[C@@H](O)[C@H](O)[C@@H]1O [Compound 10] | 1.96 ± 0.09 | 2 | very slow koff rates | association rate (kon) to GRFT (in words) (immobilized GRFT): slower kon rates
